A selection: hits, their analogues and other compounds. The true share with any hit is near 2.8%.
SIRT5 block – blocks human SIRT5 desuccinylation of peptide; AID 652115; Purified SirT5, succinyl-peptide AMC, trypsin-coupled fluorescence; 1.1% of 330,000 active; Q9NXA8; inhibition, % at 15 µM; in the data active = inhibition above about 15%; inconclusive = no clear call, values can overlap the other calls
Target sequence (Q9NXA8 whole entry, looked up): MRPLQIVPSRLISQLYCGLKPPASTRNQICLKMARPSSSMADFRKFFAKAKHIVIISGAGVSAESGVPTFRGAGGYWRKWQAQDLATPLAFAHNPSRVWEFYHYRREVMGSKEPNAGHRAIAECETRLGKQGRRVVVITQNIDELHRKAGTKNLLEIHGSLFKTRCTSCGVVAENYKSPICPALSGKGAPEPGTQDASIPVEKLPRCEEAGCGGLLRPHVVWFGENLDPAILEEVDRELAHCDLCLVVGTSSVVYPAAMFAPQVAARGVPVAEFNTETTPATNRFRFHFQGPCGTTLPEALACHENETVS
DENV2 CPE – DENV2-induced cell death inhibition. DENV2-infected cells, cytopathic effect rescue, plate reader. CPE inhibition, % at 9.99 µM. 1.7% of 350,000 active; in the data active = CPE inhibition above about 20%, passing the limit was not always enough; inconclusive = no clear call, values can overlap the other calls; tested in BHK-21 cells;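 also: 0% = median of neutral control wells and 100% = median of positive control wells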
E-sel inducer – E-selectin induction on HUVECs; P16581; HUVEC E-selectin immunofluorescence imaging; normalized: neutral wells 0, TNF-alpha wells 100; activation, % at 7.58 µM; 0.37% of 260,000 active; AID 686992;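 active = mean E-selectin-positive cell signal at least 10% of the positive control, reached in at least 60% of replicates, without over 20% cell loss; inconclusive = no rule given, readout overlaps actives, possibly toxicity-flagged; inactive = the rest, including those meeting only one limit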
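Assay system: HUVEC primary endothelial cells. Input: 3,000 HUVEC seeded per well. Doses: one compound dose added by pin transfer. Read-out basis: % PE-positive cells. Benchmarks: TNF-alpha high, DMSO low. Detection: immunofluorescence imaging. Buffer or medium: EGM-2, gelatin.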
* = called active by the depositor; ? = inconclusive; · = no result given.

SMILES	SIRT5 block	DENV2 CPE	E-sel inducer
C/C=C/c1ccc(C2[C@H]3CNC[C@@H]2N3C(=O)Nc2ccc3c(c2)OCO3)cc1 (stereo partly specified)	2	5	0
O=C(C[C@H]1C=C[C@H](NS(=O)(=O)c2ccc(F)cc2)[C@H](CO)O1)NCCN1CCCCC1	-5	-4	1
C#CC1(NC(=O)NC(C)C)CCCCC1	94*	-2	0
COc1ccc(S(=O)(=O)N(C)C[C@@H]2Oc3ccc(NC(=O)Nc4ccc5c(c4)OCO5)cc3C(=O)N([C@H](C)CO)C[C@@H]2C)cc1	9	-7	-1
CO[C@H](CN(C)C(=O)c1cnccn1)[C@H](C)CN([C@H](C)CO)S(=O)(=O)c1ccc(F)cc1	·	?	0
Cc1cc(C)cc(NC(=O)Cn2nnc(C(=O)NCc3ccccc3Cl)c2N)c1	0	-3	·
C[C@H](CO)N1C[C@H](C)[C@@H](CN(C)S(=O)(=O)c2ccc(F)cc2)OCc2ccccc2-c2c(n(C)c3ccccc23)C1=O	-3	-6	0
CC(C)NC(=O)N1CC(=O)N2[C@H](CO)[C@H](c3ccc(C#CCN(C)C)cc3)[C@@H]2C1	2	23*	0
Cc1noc(C)c1S(=O)(=O)N(C)C[C@H]1Oc2ccc(NC(=O)Nc3ccc(F)cc3)cc2CC(=O)N([C@H](C)CO)C[C@H]1C	3	-2	5
O=C(Cc1cccc(NC(=O)C2CCN(C(=O)C3CCCC3)CC2)c1)Nc1cccc(C(=O)N2CCCCC2)c1	-2	43*	-2
C[C@H](CO)N1C[C@H](C)[C@@H](CN(C)S(=O)(=O)c2ccc(F)cc2)Oc2cc(C#Cc3ccc(F)cc3)ccc2S1(=O)=O	23*	-1	0
CCCNC(=O)N1CC2(CCN(C(=O)C3CCC3)CC2)c2c([nH]c3cc(OC)ccc23)[C@@H]1CO	0	-6	0
COC1=CC(=O)OC(c2cccc(Cl)c2)C1 (stereo unspecified)	-3	-8	0
C[C@@H]1CN([C@@H](C)CO)C(=O)Cc2cc(NC(=O)CCCCCC(=O)Nc3ccccc3N)ccc2O[C@@H]1CN(C)S(C)(=O)=O	0	3	-4
C[C@H](CO)N1C[C@H](C)[C@H](CN(C)Cc2ccc(-c3ccccc3)cc2)Oc2c(NC(=O)Nc3ccc4c(c3)OCO4)cccc2C1=O	11	21*	-1
COc1ccc(CN2CCC[C@]3(N[C@H](c4ccc(OC)cc4)[C@@H]4C(=O)N(Cc5ccccc5)C(=O)[C@@H]43)C2=O)cc1	-1	17	0
O=C(Nc1ccccc1)N1C[C@@H]2[C@H](c3ccccc31)[C@@H](CO)N2Cc1ccccc1Cl	2	37*	1
COc1ccc2c3c(n(C)c2c1)[C@H](CO)N(S(=O)(=O)c1ccc(C)cc1)CC31CCN(S(=O)(=O)c2ccc(C)cc2)CC1	7	-6	0
Cc1cc2nc(-c3nnnn3-c3c(C)cccc3C)c(=O)[nH]c2cc1C	-4	-3	7
O=C(C1CCC1)N1CC(=O)N2[C@H](CO)[C@@H](c3ccc(C#Cc4cccc(F)c4)cc3)[C@H]2C1	1	5	0
C[C@H](CO)N1C[C@H](C)[C@@H](CN(C)CC2CC2)Oc2ccc(NC(=O)C3CCCCC3)cc2CC1=O	1	?	0
CCCN(C)C[C@@H]1OCCCC[C@@H](C)Oc2ccc(NC(=O)CCC(F)(F)F)cc2C(=O)N([C@@H](C)CO)C[C@@H]1C	3	?	0
CCOC(=O)N1CCC(NC(=O)c2cccc3c2C(=O)N(CCOC)C3)CC1	-1	62*	-2
CCC(=O)N1C[C@H]2[C@@H](c3ccccc31)[C@@H](CO)N2CC1CCCC1	16*	-8	0
CCC(=O)N1CCC2(CC1)CN(C(=O)Nc1ccc(F)cc1)[C@@H](CO)c1c2c2ccc(OC)cc2n1C	4	1	-1
Cc1ccc(-c2cnc3c(c2)C(=O)N([C@H](C)CO)C[C@@H](C)[C@H](CN(C)C)O3)cc1	-3	?	-3
CCN(CC)c1ccc(/C=N/N2CCN(Cc3ccc(C)cc3)CC2)c(O)c1	20*	-4	·
C[C@H]1CN([C@@H](C)CO)C(=O)c2cccc(NC(=O)CCCCCC(=O)Nc3ccccc3N)c2O[C@H]1CN(C)Cc1ccc(-c2ccccc2)cc1	10	-10	0
C[C@H](CO)N1C[C@H](C)[C@@H](CN(C)CC2CC2)Oc2c(NC(=O)Cc3ccccc3)cccc2C1=O	25*	2	0

Screening data as filed in PubChem BioAssay.
